In ChEMBL document CHEMBL5321286, “Antiviral Evaluation of Dispirotripiperazines against Hepatitis B Virus” (J Med Chem, 2023):
Active and inactive are the calls of the source. No cut-off for these calls is given here.

What was measured:
[1] = Selectivity index, ratio of CC50 for cytotoxicity against human HepG2 2.2.15 cells to EC90 for antiviral activity against Hepatitis B virus ayw1 infected in human HepG2 2.2.15 cells; assay type: toxicity, cell-based
Summary of the method: (§1)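 HepG2 2.2.15 cells seeded at 1.5 × 10^4 cells/well in DMEM with 2% FBS, 380 μg/mL G418 and glutamine, using interior wells only. After 16-24 h, the medium was replaced with serial compound dilutions in triplicate, refreshed at day 3. At day 6, pronase-treated supernatant HBV DNA was measured by TaqMan qPCR against a standard curve (EC50/EC90). MTS viability on the same plate gave CC50; SI = CC50/EC.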

Hepatitis B virus [2] = assay: Antiviral activity against Hepatitis B virus ayw1 infected in human HepG2 2.2.15 cells assessed as reduction in viral DNA replication preincubated for 3 days followed by media replacement and measured 6 days after first dose by q-PCR assay; conditions: ayw1, HepG2 2.2.15, 144 h
Hepatitis B virus [3] = assay: Antiviral activity against Hepatitis B virus ayw1 infected in human HepG2 2.2.15 cells assessed as reduction in viral DNA replication preincubated for 3 days followed by media replacement and measured after 6 days by q-PCR assay; assay type: functional, organism-based; conditions: ayw1, HepG2 2.2.15
Summary of the method: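 HepG2 2.2.15 cells at 1.5 × 10^4 cells/well in DMEM with 2% FBS and 380 μg/mL G418, treated after 16-24 h at several concentrations in triplicate. Compound medium renewed on day 3. Supernatant taken on day 6, pronase-treated, and extracellular HBV DNA measured by TaqMan qPCR against a purified HBV DNA standard curve. EC50 and EC90 taken from the DNA reduction. Lamivudine served as positive control and medium alone as virus control.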

[4] = Selectivity index, ratio of CC50 for cytotoxicity against human HepG2 2.2.15 cells to EC50 for antiviral activity against Hepatitis B virus ayw1 infected in human HepG2 2.2.15 cells; assay type: toxicity, cell-based; conditions: read-out: Ratio CC50/EC50; summary of the method: as §1
[5] = Selectivity index, ratio of CC50 for cytotoxicity against human HepDES19 cells to EC50 for antiviral activity against Hepatitis B virus infected in human HepDES19 cells; assay type: toxicity, cell-based; conditions: for selectivity ratio: HepDES19 cells, read-out: Ratio CC50/EC50
Summary of the method: (§2)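 HepDES19 (HepG2-derived, tetracycline-repressible HBV cassette) cells were induced to replicate HBV by tetracycline withdrawal and exposed to compound for 3 days. Replication was read by strand-preferential qPCR; cytotoxicity by MTS assay.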

[6] = Cytotoxicity against human HepDES19 cells assessed as reduction in cell viability incubated for 72 hrs by MTS assay; assay type: toxicity, cell-based; conditions: for CC50 at 72 h: HepDES19 cells; summary of the method: as §2
Hepatitis B virus [7] = assay: Antiviral activity against Hepatitis B virus infected in human HepDES19 cells assessed as reduction in viral DNA replication measured after 3 days by q-PCR assay; assay type: functional, organism-based
Summary of the method: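 HepDES19, a HepG2 derivative with a tetracycline-repressible HBV cassette, was induced to replicate HBV by tetracycline withdrawal. Cells were exposed to compound for 3 days. Replication was measured by strand-preferential qPCR.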

[8] = Cytotoxicity against human HepG2 2.2.15 cells assessed as reduction in cell viability by MTS assay; assay type: toxicity, cell-based; summary of the method: as §1
Hepatitis B virus [9] = assay: Antiviral activity against Hepatitis B virus infected in human HepDES19 cells assessed as reduction in capsid accumulation by measuring intracellular HBV nucleocapsid level after 5 days by agarose gel electrophoresis-based assay; assay type: functional, organism-based; conditions: time 5.0 day
Summary of the method: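 HepDES19 cells replicating HBV were treated for 5 days. They were lysed in 10mM Tris pH 7.4, 1% Tween 20 and 150mM NaCl with protease inhibitors. Lysates were digested with micrococcal nuclease plus 10mM CaCl2 (final), normalised for protein by Bradford, and run on native agarose gels. Gels were capillary-blotted to nitrocellulose and probed with anti-HBcAg and an AP-conjugated secondary with BCIP/NBT. Bands were quantified by densitometry.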

[10] = Hepatitis B virus, HepDES19, 72 h

| SMILES | selectivity ratio [1] | EC90 (Hepatitis B virus [2]) [µM] | EC50 (Hepatitis B virus [3]) [nM] | selectivity ratio [4] | selectivity ratio [5] | CC50 at 72 h [6] [µM] | EC50 (Hepatitis B virus [7]; [10]) [µM] | CC50 [8] [µM] | Ratio CC50/EC50 [5] | EC50 (Hepatitis B virus [7]; hepdes19) [µM] | Activity (Hepatitis B virus [9]) | CC50 ([6]; hepdes19, 72 h, 72 h) [µM] |
| --- | --- | --- | --- | --- | --- | --- | --- | --- | --- | --- | --- | --- |
| O=Cc1c(N2CC[N+]3(CC2)CC[N+]2(CCNCC2)CC3)nc(-c2ccccc2)nc1N1CC[N+]2(CC1)CC[N+]1(CCNCC1)CC2 | > 4 | 26.5 | 2130 | > 47 | 41 | 86 | 2.1 | > 100 |  |  |  |  |
| O=Cc1c(N2CCC[N+]3(CC2)CC[N+]2(CCCNCC2)CC3)nc(-c2ccccc2)nc1N1CCC[N+]2(CC1)CC[N+]1(CCCNCC1)CC2 (configuration not stated) |  |  |  |  | 8.4 | 92 | 11 |  |  |  |  |  |
| Nc1ccn([C@@H]2CS[C@H](CO)O2)c(=O)n1 [LAMIVUDINE] | > 4 | 0.541 | 18 | > 113 |  |  |  | > 2 |  |  |  |  |
| O=Cc1c(N2CCC[N+]3(CC2)CC[N+]2(CCCNCC2)CC3)ncnc1N1CCC[N+]2(CC1)CC[N+]1(CCCNCC1)CC2 (configuration not stated) |  |  |  |  | < 1 | 100 | > 100 |  |  |  |  |  |
| O=Cc1c(O)nc(N2CC[N+]3(CCC[N+]4(CCNCC4)CC3)CC2)nc1N1CC[N+]2(CCC[N+]3(CCNCC3)CC2)CC1 |  |  |  |  | 100 | 100 | 1 |  |  |  |  |  |
| Clc1nc(N2CCC[N+]3(CC2)CC[N+]2(CCCNCC2)CC3)nc(N2CCC[N+]3(CC2)CC[N+]2(CCCNCC2)CC3)n1.[Br-].[Br-].[Br-].[Br-] (configuration not stated) |  |  |  |  |  | 99 |  |  | 13 | 7.5 |  |  |
| O=Cc1c(N2CC[N+]3(CCC[N+]4(CCNCC4)CC3)CC2)ncnc1N1CC[N+]2(CCC[N+]3(CCNCC3)CC2)CC1 |  |  |  |  | < 1 | 100 | > 100 |  |  |  |  |  |
| Cc1nc(N2CCC[N+]3(CC2)CC[N+]2(CCCNCC2)CC3)c([N+](=O)[O-])c(N2CCC[N+]3(CC2)CC[N+]2(CCCNCC2)CC3)n1 (configuration not stated) |  |  |  |  | 19 | 100 | 5.3 |  |  |  |  |  |
| O=[N+]([O-])c1c(N2CC[N+]3(CCC[N+]4(CCNCC4)CC3)CC2)ncnc1N1CC[N+]2(CCC[N+]3(CCNCC3)CC2)CC1 |  |  |  |  | 11 | 100 | 9 |  |  |  |  |  |
| Cc1nc(N2CC[N+]3(CC2)CC[N+]2(CCNCC2)CC3)c(N)c(N2CC[N+]3(CC2)CC[N+]2(CCNCC2)CC3)n1 | > 6 | 15.7 | 1860 | > 54 | 143 | 100 | 0.7 | > 100 |  |  |  |  |
| Nc1c(N2CCC[N+]3(CC2)CC[N+]2(CCCNCC2)CC3)ncnc1N1CCC[N+]2(CC1)CC[N+]1(CCCNCC1)CC2 (configuration not stated) |  |  |  |  | 2.5 | 100 | 40 |  |  |  |  |  |
| Cc1nc(N2CC[N+]3(CCC[N+]4(CCNCC4)CC3)CC2)c([N+](=O)[O-])c(N2CC[N+]3(CCC[N+]4(CCNCC4)CC3)CC2)n1 | > 2 | 58.1 | 6530 | > 15 | 15 | 100 | 6.5 | > 100 |  |  | Active |  |
| Clc1nc(N2CCC[N+]3(CC2)CC[N+]2(CCCNCC2)CC3)nc(N2CCC[N+]3(CC2)CC[N+]2(CCCNCC2)CC3)n1 (configuration not stated) |  |  |  |  |  |  |  |  |  |  | Active |  |
| Nc1c(N2CC[N+]3(CCC[N+]4(CCNCC4)CC3)CC2)ncnc1N1CC[N+]2(CCC[N+]3(CCNCC3)CC2)CC1 | > 1 | 78.1 | 22000 | > 5 | 4.5 | 100 | 22 | > 100 |  |  |  |  |
| Cl.Cl.Clc1nc(N2CCC[N+]3(CC2)CC[N+]2(CCCNCC2)CC3)nc(N2CCC[N+]3(CC2)CC[N+]2(CCCNCC2)CC3)n1.[Br-].[Br-].[Br-].[Br-] (configuration not stated) |  |  |  |  |  |  |  |  | 0.67 | > 100 |  | 67 |
| O=[N+]([O-])c1c(N2CCC[N+]3(CC2)CC[N+]2(CCCNCC2)CC3)ncnc1N1CCC[N+]2(CC1)CC[N+]1(CCCNCC1)CC2 (configuration not stated) |  |  |  |  | 11 | 100 | 9 |  |  |  |  |  |
| O=Cc1c(N2CC[N+]3(CCC[N+]4(CCNCC4)CC3)CC2)nc(-c2ccccc2)nc1N1CC[N+]2(CCC[N+]3(CCNCC3)CC2)CC1 |  |  |  |  | 1.8 | 88 | 48 |  |  |  |  |  |
